ChEMBL document CHEMBL4422663, “Suppression of Tumor Growth and Metastases by Targeted Intervention in Urokinase Activity with Cyclic Peptides” (J Med Chem, 2019)
Calls of active or inactive are those of the source. The calls are words filed in the database; no cut-off is given here. Positions of bridges follow the written chain, without caps; N, C: chain ends. Residues, ends and D or L forms follow the SMILES beside them.

Legend:
[1] = biological target: T1, Urokinase-type plasminogen activator (Mus musculus, UniProt P06869); assay: Inhibition of mouse uPA
T1 sequence (P06869 21-178 limits assumed): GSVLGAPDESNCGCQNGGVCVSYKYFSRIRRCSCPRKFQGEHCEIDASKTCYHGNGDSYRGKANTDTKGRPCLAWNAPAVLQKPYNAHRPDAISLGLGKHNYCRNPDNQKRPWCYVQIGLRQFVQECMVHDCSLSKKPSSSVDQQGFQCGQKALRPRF
T1 sequence (P06869 180-433 limits assumed): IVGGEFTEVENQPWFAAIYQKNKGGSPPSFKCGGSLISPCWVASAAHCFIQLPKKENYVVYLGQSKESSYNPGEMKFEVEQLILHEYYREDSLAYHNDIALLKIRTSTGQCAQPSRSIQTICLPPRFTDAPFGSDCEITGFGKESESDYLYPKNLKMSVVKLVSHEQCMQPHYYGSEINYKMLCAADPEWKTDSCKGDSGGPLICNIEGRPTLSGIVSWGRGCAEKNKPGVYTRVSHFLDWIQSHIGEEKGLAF

CT26 [2] = assay: Cytotoxicity against mouse CT26 cells at 100 uM; format: cell-based; details: ct26, 100 µM
Plasma kallikrein [3] = biological target: Plasma kallikrein (Homo sapiens, UniProt P03952); assay: Inhibition of human plasma kallikrein preincubated for 15 mins followed by chromogenic substrate addition
Chain of Plasma kallikrein (Homo sapiens, UniProt P03952) (P03952 20-390 limits assumed): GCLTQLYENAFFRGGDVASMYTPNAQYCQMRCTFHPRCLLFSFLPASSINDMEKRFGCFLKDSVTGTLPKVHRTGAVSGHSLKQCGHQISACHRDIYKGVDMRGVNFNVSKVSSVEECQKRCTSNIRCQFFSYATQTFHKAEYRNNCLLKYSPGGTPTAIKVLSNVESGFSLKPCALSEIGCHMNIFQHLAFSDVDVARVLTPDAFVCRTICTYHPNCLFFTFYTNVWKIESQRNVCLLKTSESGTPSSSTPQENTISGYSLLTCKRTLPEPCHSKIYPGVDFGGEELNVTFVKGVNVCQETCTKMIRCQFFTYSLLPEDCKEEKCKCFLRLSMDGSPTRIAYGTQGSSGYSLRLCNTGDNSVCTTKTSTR
Chain of Plasma kallikrein (Homo sapiens, UniProt P03952) (P03952 391-638 limits assumed): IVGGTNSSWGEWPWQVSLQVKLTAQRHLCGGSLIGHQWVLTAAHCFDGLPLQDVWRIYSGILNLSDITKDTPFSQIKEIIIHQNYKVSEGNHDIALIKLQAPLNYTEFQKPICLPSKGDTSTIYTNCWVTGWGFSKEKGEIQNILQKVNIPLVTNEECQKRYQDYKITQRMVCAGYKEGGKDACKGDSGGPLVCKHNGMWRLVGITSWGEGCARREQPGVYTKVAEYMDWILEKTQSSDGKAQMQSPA

[4] = biological target: T1, Urokinase-type plasminogen activator; assay: Inhibition of mouse uPA serine protease domain preincubated for 15 mins followed by chromogenic substrate addition
Plasminogen [5] = biological target: Plasminogen (Mus musculus, UniProt P20918); assay: Inhibition of mouse plasmin preincubated for 15 mins followed by chromogenic substrate addition
Chain of Plasminogen (Mus musculus, UniProt P20918) (P20918 98-581 limits assumed): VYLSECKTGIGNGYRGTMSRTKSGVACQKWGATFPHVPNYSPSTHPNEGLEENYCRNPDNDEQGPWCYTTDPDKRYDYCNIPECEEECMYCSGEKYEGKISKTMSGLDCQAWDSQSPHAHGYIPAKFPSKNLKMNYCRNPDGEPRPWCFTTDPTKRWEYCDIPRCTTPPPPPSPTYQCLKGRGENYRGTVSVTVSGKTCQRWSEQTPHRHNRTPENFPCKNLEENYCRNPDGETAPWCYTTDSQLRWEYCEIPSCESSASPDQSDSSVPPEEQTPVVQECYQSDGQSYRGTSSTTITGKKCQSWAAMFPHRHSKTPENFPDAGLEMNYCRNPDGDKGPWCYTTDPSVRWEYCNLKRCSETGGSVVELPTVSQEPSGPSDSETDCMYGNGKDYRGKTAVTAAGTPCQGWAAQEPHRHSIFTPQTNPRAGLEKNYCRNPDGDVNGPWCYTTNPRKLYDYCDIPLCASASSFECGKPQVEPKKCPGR
Chain of Plasminogen (Mus musculus, UniProt P20918) (P20918 582-812 limits assumed): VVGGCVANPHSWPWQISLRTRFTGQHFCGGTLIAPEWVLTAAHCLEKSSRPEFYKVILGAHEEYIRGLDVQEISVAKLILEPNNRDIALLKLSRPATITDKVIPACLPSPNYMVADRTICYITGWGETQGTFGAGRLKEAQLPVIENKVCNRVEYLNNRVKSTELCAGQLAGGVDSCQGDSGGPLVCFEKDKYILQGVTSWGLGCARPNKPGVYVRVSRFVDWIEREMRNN

Prothrombin [6] = biological target: Prothrombin (Mus musculus, UniProt P19221); assay: Inhibition of mouse thrombin preincubated for 15 mins followed by chromogenic substrate addition
[7] = biological target: Tissue-type plasminogen activator (Mus musculus, UniProt P11214); assay: Inhibition of mouse tissue-type plasminogen activator preincubated for 15 mins followed by chromogenic substrate addition
Chain of Tissue-type plasminogen activator (Mus musculus, UniProt P11214) (P11214 whole entry): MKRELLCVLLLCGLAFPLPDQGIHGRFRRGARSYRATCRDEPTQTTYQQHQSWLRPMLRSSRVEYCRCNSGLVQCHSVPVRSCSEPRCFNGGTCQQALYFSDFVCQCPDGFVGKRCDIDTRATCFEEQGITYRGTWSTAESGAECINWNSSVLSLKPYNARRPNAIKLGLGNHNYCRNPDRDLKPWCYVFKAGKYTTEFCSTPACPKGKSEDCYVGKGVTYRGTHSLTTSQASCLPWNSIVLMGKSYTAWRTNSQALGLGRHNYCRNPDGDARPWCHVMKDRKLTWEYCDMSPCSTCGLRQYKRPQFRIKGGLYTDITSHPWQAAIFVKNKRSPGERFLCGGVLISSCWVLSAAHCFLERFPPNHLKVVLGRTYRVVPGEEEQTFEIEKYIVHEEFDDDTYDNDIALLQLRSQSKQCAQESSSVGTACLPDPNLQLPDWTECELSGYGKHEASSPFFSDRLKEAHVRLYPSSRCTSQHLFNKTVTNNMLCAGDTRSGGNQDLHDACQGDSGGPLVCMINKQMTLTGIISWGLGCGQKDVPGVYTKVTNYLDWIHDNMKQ

[8] = biological target: Vitamin K-dependent protein C (Homo sapiens, UniProt P04070); assay: Inhibition of human activated protein C preincubated for 15 mins followed by chromogenic substrate addition
Chain of Vitamin K-dependent protein C (P04070 43-197 limits assumed): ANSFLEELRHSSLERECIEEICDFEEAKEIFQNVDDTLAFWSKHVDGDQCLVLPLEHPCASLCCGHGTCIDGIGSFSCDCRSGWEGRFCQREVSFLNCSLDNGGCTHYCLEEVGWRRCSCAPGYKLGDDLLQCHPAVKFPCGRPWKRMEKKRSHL
Chain of Vitamin K-dependent protein C (P04070 212-461 limits assumed): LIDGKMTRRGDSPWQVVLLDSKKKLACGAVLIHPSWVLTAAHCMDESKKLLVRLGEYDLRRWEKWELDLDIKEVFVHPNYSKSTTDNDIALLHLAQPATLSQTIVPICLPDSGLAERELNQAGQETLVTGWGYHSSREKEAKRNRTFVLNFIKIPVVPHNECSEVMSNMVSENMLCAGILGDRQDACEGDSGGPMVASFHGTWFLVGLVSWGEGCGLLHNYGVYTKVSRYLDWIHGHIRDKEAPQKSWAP

[9] = Inhibition of mouse trypsin preincubated for 15 mins followed by chromogenic substrate addition
[10] = biological target: T1, Urokinase-type plasminogen activator; assay: Binding affinity to mouse uPA expressed in HEK2936E cells by ITC assay
Coagulation factor XI = Coagulation factor XI (Homo sapiens, UniProt P03951); assay: Inhibition of human factor 11a preincubated for 15 mins followed by chromogenic substrate addition
Chain of Coagulation factor XI (P03951 19-387 limits assumed): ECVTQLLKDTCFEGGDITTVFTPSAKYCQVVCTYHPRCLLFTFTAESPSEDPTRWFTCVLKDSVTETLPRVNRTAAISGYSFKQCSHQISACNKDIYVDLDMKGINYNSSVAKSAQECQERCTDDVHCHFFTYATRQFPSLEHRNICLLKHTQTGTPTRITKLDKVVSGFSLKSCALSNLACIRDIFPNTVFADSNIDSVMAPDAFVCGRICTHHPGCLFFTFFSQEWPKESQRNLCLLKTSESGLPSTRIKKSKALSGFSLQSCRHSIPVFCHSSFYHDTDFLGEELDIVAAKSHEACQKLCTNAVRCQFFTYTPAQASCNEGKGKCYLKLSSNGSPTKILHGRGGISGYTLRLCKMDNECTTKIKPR
Chain of Coagulation factor XI (P03951 388-625 limits assumed): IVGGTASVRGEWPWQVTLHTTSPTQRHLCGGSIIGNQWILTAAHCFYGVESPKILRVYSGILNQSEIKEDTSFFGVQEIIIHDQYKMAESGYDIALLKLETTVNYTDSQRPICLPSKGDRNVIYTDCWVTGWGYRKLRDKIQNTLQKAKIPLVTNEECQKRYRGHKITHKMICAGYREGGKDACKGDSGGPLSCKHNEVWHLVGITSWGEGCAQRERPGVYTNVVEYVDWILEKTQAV

Plasma kallikrein [11] = biological target: Plasma kallikrein (Mus musculus, UniProt P26262); assay: Inhibition of mouse plasma kallikrein preincubated for 15 mins followed by chromogenic substrate addition
Chain of Plasma kallikrein (Mus musculus, UniProt P26262) (P26262 20-390 limits assumed): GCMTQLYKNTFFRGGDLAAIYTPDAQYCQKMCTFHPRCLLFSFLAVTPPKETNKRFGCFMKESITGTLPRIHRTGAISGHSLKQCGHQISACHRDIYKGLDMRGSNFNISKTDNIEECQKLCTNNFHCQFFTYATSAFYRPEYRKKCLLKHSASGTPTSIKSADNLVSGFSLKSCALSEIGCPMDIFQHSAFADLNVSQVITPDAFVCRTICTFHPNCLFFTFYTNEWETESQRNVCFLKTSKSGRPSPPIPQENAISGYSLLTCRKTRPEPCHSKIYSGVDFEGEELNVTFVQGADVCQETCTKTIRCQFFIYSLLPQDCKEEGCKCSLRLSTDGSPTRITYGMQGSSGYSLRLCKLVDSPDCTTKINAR
Chain of Plasma kallikrein (Mus musculus, UniProt P26262) (P26262 391-638 limits assumed): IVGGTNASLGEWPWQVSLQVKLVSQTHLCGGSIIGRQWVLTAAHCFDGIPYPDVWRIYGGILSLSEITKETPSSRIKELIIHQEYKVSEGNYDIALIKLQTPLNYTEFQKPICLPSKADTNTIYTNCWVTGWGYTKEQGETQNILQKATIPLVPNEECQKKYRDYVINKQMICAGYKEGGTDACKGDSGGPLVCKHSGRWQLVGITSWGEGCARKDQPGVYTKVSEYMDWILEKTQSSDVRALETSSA

[12] = biological target: Urokinase-type plasminogen activator (Mus musculus) (UniProt P06869); assay: Inhibition of the intrinsic peri-cellular uPA in mouse CT26 cells assessed as reduction in cell migration at 30 to 100 uM measured every hour by wound healing assay relative to control; format: cell-based
Chain of Urokinase-type plasminogen activator (Mus musculus) (P06869 21-178 limits assumed): as the sequence (P06869 21-178 limits assumed) above
Chain of Urokinase-type plasminogen activator (Mus musculus) (P06869 180-433 limits assumed): as the sequence (P06869 180-433 limits assumed) above

[13] = biological target: T1, Urokinase-type plasminogen activator; assay: Binding affinity to mouse uPA by SPR assay
Plasminogen [14] = biological target: Plasminogen (Homo sapiens, UniProt P00747); assay: Inhibition of human plasmin preincubated for 15 mins followed by chromogenic substrate addition
[15] = biological target: Tissue-type plasminogen activator (Homo sapiens, UniProt P00750); assay: Inhibition of human tissue-type plasminogen activator preincubated for 15 mins followed by chromogenic substrate addition
Chain of Tissue-type plasminogen activator (Homo sapiens, UniProt P00750) (P00750 whole entry): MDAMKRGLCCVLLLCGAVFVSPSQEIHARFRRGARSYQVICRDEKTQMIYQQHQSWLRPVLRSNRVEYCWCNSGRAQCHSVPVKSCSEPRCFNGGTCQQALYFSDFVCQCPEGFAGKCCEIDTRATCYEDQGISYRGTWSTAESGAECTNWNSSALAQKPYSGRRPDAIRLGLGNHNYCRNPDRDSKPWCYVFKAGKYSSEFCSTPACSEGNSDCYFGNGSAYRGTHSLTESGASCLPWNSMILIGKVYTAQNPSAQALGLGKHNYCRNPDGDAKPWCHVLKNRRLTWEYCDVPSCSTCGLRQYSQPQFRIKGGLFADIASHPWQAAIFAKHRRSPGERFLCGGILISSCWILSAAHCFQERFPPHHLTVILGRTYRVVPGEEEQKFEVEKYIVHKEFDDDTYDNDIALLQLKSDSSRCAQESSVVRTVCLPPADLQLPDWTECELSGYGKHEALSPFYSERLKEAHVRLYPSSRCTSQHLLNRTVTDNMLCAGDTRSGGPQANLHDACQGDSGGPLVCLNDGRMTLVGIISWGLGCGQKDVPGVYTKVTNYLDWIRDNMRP

[16] = biological target: Urokinase-type plasminogen activator (Homo sapiens, UniProt P00749); assay: Inhibition of human uPA preincubated for 15 mins followed by chromogenic substrate addition
[17] = biological target: T1, Urokinase-type plasminogen activator; assay: Inhibition of mouse uPA preincubated for 15 mins followed by chromogenic substrate addition
Prothrombin [18] = biological target: Prothrombin (Homo sapiens, UniProt P00734); assay: Inhibition of human thrombin preincubated for 15 mins followed by chromogenic substrate addition
[19] = biological target: Urokinase-type plasminogen activator (Mus musculus) (UniProt P06869); assay: Binding affinity to mouse uPA assessed as dissociation rate constant after 600 secs by SPR assay
[20] = biological target: T2, Suppressor of tumorigenicity 14 protein (Homo sapiens, UniProt Q9Y5Y6); assay: Inhibition of human matriptase preincubated for 15 mins followed by chromogenic substrate addition
T2 sequence (Q9Y5Y6 whole entry): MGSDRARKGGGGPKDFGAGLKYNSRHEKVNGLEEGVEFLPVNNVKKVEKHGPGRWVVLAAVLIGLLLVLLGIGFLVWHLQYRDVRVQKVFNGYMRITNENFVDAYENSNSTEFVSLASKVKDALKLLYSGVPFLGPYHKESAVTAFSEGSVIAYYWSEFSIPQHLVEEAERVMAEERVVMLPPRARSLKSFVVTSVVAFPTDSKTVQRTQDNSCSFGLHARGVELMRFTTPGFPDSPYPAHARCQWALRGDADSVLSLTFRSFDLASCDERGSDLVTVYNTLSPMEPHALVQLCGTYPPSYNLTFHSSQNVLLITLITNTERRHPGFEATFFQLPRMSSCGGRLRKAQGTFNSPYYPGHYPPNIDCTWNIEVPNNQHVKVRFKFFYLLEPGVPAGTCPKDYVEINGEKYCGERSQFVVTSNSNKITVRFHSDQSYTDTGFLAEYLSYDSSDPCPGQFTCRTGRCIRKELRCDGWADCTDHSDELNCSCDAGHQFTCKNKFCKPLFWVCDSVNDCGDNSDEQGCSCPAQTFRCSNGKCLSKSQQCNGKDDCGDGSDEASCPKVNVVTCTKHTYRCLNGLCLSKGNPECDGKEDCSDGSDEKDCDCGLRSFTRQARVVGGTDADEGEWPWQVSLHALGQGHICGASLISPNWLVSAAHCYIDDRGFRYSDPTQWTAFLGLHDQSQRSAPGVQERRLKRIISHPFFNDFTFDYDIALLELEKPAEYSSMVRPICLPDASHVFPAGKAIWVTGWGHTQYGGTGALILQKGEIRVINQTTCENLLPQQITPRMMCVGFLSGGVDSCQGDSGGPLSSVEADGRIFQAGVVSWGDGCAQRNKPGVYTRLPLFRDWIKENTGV

[21] = biological target: Urokinase-type plasminogen activator (Mus musculus) (UniProt P06869); assay: Inhibition of the intrinsic peri-cellular uPA in mouse CT26 cells assessed as reduction in cell invasion at 33 to 100 uM by Transwell invasion assay relative to control
CT26 [22] = assay: Antimetastatic activity against GFP-fused mouse CT26 cells allografted in Balb/c mouse assessed as reduction in relative fluorescence at 12.3 mg/kg, ip administered daily for 15 days by fluorescence-based assay; format: functional, organism-based
Procedure, shortened: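 Lung metastasis model: male Balb/c mice (~20 g, 6/group) given 10^6 GFP-CT-26 cells i.v. with peptide or saline, daily i.p. dosing Day 1–15, sacrificed Day 16. Resected lungs imaged for GFP with 488 nm excitation, emission 520; signal collected over 20×20 mm2 per lung; non-implanted normal group used for background subtraction.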

CT26 [23] = assay: Antimetastatic activity against mouse CT26 cells allografted in Balb/c mouse at 12.3 mg/kg, ip administered daily for 15 days by hematoxylin and eosin staining -based assay; format: functional, organism-based
Procedure, shortened: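 Lung metastasis model: male Balb/c mice given 10^6 GFP-CT-26 cells i.v., daily i.p. dosing Day 1–15, sacrificed Day 16. Formalin-fixed, paraffin-embedded lung sections stained with H&E for histology alongside normal lungs.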

CT26 [24] = assay: Anti-tumor activity against […] mouse CT26 cells allografted in Balb/c mouse assessed as tumor growth inhibition at 12.3 mg/kg, ip administered daily for 15 days and measured on day 16 by […]; format: functional; details: read-out: TGI
Procedure, shortened: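 CT-26 cells implanted subcutaneously in right flank of Balb/c mice; once tumors reached about 150~200 mm3, daily intraperitoneal dosing with peptide or saline for 15 days. Mice sacrificed on Day 16; tumors resected and weighed; tumor growth reduction relative to saline group.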

[25] = Toxicity in Balb/c mouse allografted with mouse CT26 cells assessed as effect on body weight at 12.3 mg/kg, ip administered daily for 15 days; format: organism-based; details: in vivo, 360 h
Procedure, shortened: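 CT-26 tumour-bearing Balb/c mice dosed i.p. daily with peptide or saline; body weights recorded daily over the 15 days.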

CT26 [26] = assay: Antimetastatic activity against GFP-fused mouse CT26 cells allografted in Balb/c mouse assessed as reduction in tumor nodule numbers at 12.3 mg/kg, ip administered daily for 15 days by fluorescence-based assay; format: functional, organism-based
Procedure, shortened: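 Lung metastasis model: male Balb/c mice (~20 g, 6/group) given 10^6 GFP-CT-26 cells i.v. with peptide or saline, daily i.p. dosing Day 1–15, sacrificed Day 16. Surface tumor nodules on pleural surfaces counted per lung after soaking in formaldehyde.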

CT26 [27] = assay: Antimetastatic activity against mouse CT26 cells allografted in Balb/c mouse assessed as reduction genomic DNA of metastatic cells at 12.3 mg/kg, ip administered daily for 15 days by qPCR analysis; format: functional, organism-based
Procedure, shortened: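 Male Balb/c mice (~20 g, 6/group) given 10^6 GFP-CT-26 cells i.v. in 200 µl mixed with peptide or saline, then daily i.p. peptide Day 1–15; sacrificed Day 16. Lung total DNA isolated after homogenization; 200 ng per SYBR Green qPCR, quantified against standard curve of CT-26 DNA spiked into normal lung DNA (0.135%-100%).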

CT26 [28] = assay: Antimetastatic activity against GFP-fused mouse CT26 cells allografted in Balb/c mouse assessed as reduction in hyperplastic weights at 12.3 mg/kg, ip administered daily for 15 days by fluorescence-based assay; format: functional, organism-based
Procedure, shortened: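 Lung metastasis model: male Balb/c mice (~20 g, 6/group) given 10^6 GFP-CT-26 cells i.v. with peptide or saline, then daily i.p. dosing Day 1–15. Lungs resected and weighed immediately at sacrifice on Day 16; hyperplastic weight = lung weight minus weight of lungs from non-implanted normal mice.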

[29] = biological target: Urokinase-type plasminogen activator (Mus musculus) (UniProt P06869); assay: Inhibition of the intrinsic peri-cellular uPA in mouse CT26 cells assessed as reduction in cell invasion measured every hour by transwell assay; format: cell-based
MCF7 = assay: Anti-invasive activity in human MCF7 cells at 100 uM measured every hour by transwell assay; format: functional, cell-based
[30] = biological target: Urokinase-type plasminogen activator (Mus musculus) (UniProt P06869); assay: Inhibition of the intrinsic peri-cellular uPA in mouse CT26 cells assessed as reduction in cell migration at 100 uM measured every hour by wound healing assay relative to control; format: cell-based
[31] = biological target: Urokinase-type plasminogen activator (Mus musculus) (UniProt P06869); assay: Inhibition of the intrinsic peri-cellular uPA in mouse CT26 cells assessed as reduction in cell invasion at 100 uM […] by transwell assay; format: cell-based
Procedure, shortened: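 CT-26 cells, 2×10^5 per Matrigel-coated Transwell top chamber in serum-free DMEM with peptide; 10% serum medium below. After 24 h, invaded underside cells stained with 0.1% crystal violet, eluted in 33% acetic acid, read at A570 and normalized to untreated (100%). Triplicates. The legend gives a 0.1–100 μM dose range, with IC50 derived from the dose-response.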

CC[C@H](C)[C@@H]1NC(=O)[C@H](Cc2ccc(O)cc2)NC(=O)[C@H](CCCNC(=N)N)NC(=O)[C@H](CO)NC(=O)[C@H](Cc2ccc(O)cc2)NC(=O)[C@H](C)NC(=O)[C@@H]2CCCN2C(=O)[C@@H](NC(C)=O)CSSC[C@@H](C(N)=O)NC(=O)CNC1=O (Ac-CPAYSRYIGC-NH2; disulfide 1-10)
Ki [1]: 0.02 µM | Activity (CT26 [2]): Non-Toxic | Ki (Plasma kallikrein [3]): > 25 µM | Ki [4]: 0.246 µM | Ki (Plasminogen [5]): > 25 µM | Ki (Prothrombin [6]): > 25 µM | Ki [7]: > 25 µM | Ki [8]: > 25 µM | Ki [9]: 1.6 µM | Kd [10]: 0.0421 µM | Ki (Coagulation factor XI): > 25 µM | Ki (Plasma kallikrein [11]): > 25 µM | inhibition [12]: 30% | Kd [13]: 0.0147 µM | Ki (Plasminogen [14]): > 25 µM | Ki [15]: > 25 µM | Ki [16]: 0.903 µM | Ki [17]: 0.02 µM | Ki (Prothrombin [18]): > 25 µM | K [19]: 0.0064 s⁻¹ | Ki [20]: > 25 µM | inhibition [21]: 70 to 80%

CC(=O)N[C@H]1CSSC[C@@H](C(N)=O)NC(=O)[C@H](CC(=O)O)NC(=O)[C@H](CC(C)C)NC(=O)[C@H](Cc2ccc(O)cc2)NC(=O)[C@H](CCCNC(=N)N)NC(=O)[C@H](CO)NC(=O)[C@H](Cc2ccc(O)cc2)NC(=O)[C@H](C)NC(=O)[C@@H]2CCCN2C1=O (Ac-CPAYSRYLDC-NH2; disulfide 1-10)
Ki [1]: 0.55 µM | Activity (CT26 [2]): Non-Toxic | Ki (Plasma kallikrein [3]): > 25 µM | Activity (CT26 [22]): inactive | Activity (CT26 [23]): Active | inhibition in vivo at 12.3 mg/kg (CT26 [24]): 36.4% | Ki [4]: 1.77 µM | Ki (Plasminogen [5]): > 25 µM | Activity [25]: Non-Toxic | Ki (Prothrombin [6]): > 25 µM | Ki [7]: > 25 µM | Ki [8]: > 25 µM | Ki [9]: 8.3 µM | Kd [10]: 0.354 µM | Ki (Coagulation factor XI): > 25 µM | Ki (Plasma kallikrein [11]): > 25 µM | inhibition [12]: 30% | Kd [13]: 0.398 µM | Ki (Plasminogen [14]): > 25 µM | Ki [15]: > 25 µM | Ki [16]: 15 µM | Activity (CT26 [26]): inactive | Activity (CT26 [27]): inactive | Ki [17]: 0.55 µM | Ki (Prothrombin [18]): > 25 µM | Activity (CT26 [28]): inactive | inhibition [29]: Dose-dependent effect | Ki [20]: > 25 µM

CC[C@H](C)[C@@H]1NC(=O)[C@H](Cc2ccc(O)cc2)NC(=O)[C@H](C)NC(=O)[C@H](CO)NC(=O)[C@H](Cc2ccc(O)cc2)NC(=O)[C@H](C)NC(=O)[C@@H]2CCCN2C(=O)[C@@H](N)CSSC[C@@H](C(=O)O)NC(=O)CNC1=O (H-CPAYSAYIGC-OH; disulfide 1-10)
Activity (CT26 [2]): Non-Toxic | Activity (MCF7): inactive | inhibition [30]: inactive | inhibition [31]: inactive
